Test results as given in ChEMBL document CHEMBL3875231, “From Dynamic Combinatorial Chemistry to in Vivo Evaluation of Reversible and Irreversible Myeloperoxidase Inhibitors” (ACS Med Chem Lett, 2017).
Calls of active or inactive are those of the source. The calls are words filed in the database; no cut-off is given here.

Legend:
[1] = target: T1, Myeloperoxidase (Homo sapiens) (UniProt P05164); assay: Inhibition of human MPO assessed as residual activity in absence of […]; design: concentration or dose not given beside the values
T1 sequence (whole entry): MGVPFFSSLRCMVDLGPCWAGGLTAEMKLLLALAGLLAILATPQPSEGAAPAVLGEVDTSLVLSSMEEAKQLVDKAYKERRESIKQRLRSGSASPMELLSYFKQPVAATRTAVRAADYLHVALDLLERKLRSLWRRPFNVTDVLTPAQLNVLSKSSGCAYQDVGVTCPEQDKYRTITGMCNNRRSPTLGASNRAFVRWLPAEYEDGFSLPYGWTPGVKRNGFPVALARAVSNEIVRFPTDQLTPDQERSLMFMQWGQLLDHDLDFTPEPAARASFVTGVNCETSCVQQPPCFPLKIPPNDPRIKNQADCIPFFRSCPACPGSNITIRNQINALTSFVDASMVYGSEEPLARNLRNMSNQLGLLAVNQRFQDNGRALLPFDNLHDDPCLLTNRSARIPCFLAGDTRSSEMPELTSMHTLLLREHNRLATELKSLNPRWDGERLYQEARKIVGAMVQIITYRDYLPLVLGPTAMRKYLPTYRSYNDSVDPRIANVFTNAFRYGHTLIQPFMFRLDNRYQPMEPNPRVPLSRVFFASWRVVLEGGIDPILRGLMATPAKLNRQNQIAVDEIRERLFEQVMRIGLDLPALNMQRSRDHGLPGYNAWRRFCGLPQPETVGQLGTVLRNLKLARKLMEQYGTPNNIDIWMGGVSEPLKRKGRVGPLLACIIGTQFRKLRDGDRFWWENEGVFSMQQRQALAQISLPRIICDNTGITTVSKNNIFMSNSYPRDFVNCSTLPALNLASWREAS
Procedure, shortened: (§1)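 Ligand and MPO were mixed with or without H2O2, then diluted 100-fold, and the residual enzymatic activity was measured. An H2O2-alone mixture served as control.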

[2] = target: T1, Myeloperoxidase (Homo sapiens); assay: Inhibition of human MPO assessed as residual activity in presence of H2O2; design: concentration or dose not given beside the values; procedure, shortened: as §1
Myeloperoxidase [3] = target: T2, Myeloperoxidase (Homo sapiens, UniProt P05164); assay: (§2) Inhibition of human MPO
T2 sequence (P05164 whole entry): T1 sequence (whole entry)

[4] = target: T1, Myeloperoxidase (Homo sapiens); assay: as §2; design: concentration or dose not given beside the values; settings: concentration not given here
Rattus norvegicus [5] = assay: Ex vivo inhibition of MPO activity in peritoneal exudate of Wistar albino rat model of carrageenan-induced inflammation assessed as reduction in H2O2-dependent oxidation of TMB at 10 mg/kg, iv measured after 48 hrs; type: functional, organism-based
Procedure, shortened: (§3)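 Male Wistar Han rats had inflammation induced by intraperitoneal carrageenan, then received ligand at 10 mg/kg intravenously. Peritoneal liquid was collected. MPO concentration was measured at 24 h, and MPO activity at 24 h and at 48 h after drug administration. Comparators were carrageenan-only rats and reference rats not treated with carrageenan.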

Rattus norvegicus [6] = assay: Anti-inflammatory activity in Wistar albino rat assessed as inhibition of carrageenan-induced MPO release at 10 mg/kg, iv measured after 24 hrs by ELISA; type: functional, organism-based; procedure, shortened: as §3
Rattus norvegicus [7] = assay: Ex vivo inhibition of MPO activity in peritoneal exudate of Wistar albino rat model of carrageenan-induced inflammation assessed as reduction in H2O2-dependent oxidation of TMB at 10 mg/kg, iv measured after 24 hrs; type: functional, organism-based; procedure, shortened: as §3
[8] = target: T1, Myeloperoxidase (Homo sapiens); assay: Reversible inhibition of human MPO assessed as rate constant for reduction of PorFe(4)-OH to ferric MPO in presence of H2O2 by stopped-flow method
[9] = target: T1, Myeloperoxidase (Homo sapiens); assay: Inhibition of human MPO assessed as rate constant for reduction of PorFe(4)=O to PorFe(4)-OH in presence of H2O2 by stopped-flow method
[10] = target: T1, Myeloperoxidase (Homo sapiens); assay: Inhibition of human MPO assessed as soret band formation at 429 nanometer in presence of H2O2 by stopped-flow method
Myeloperoxidase [11] = target: T2, Myeloperoxidase; assay: Irreversible inhibition of MPO (unknown origin)
Procedure, shortened: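 MPO was preincubated with ligand, with or without H2O2, alongside an H2O2-alone control. The mixture was then diluted 100-fold, residual enzymatic activity was measured, and inactivation was expressed as percent loss of activity.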

[12] = target: T1, Myeloperoxidase (Homo sapiens); assay: Irreversible inhibition of human MPO in presence of H2O2 by stopped-flow method

SMILES | Activity [1] | Activity [2] | IC50 (Myeloperoxidase [3]) | inhibition [4] | inhibition (Rattus norvegicus [5]) | inhibition (Rattus norvegicus [6]) | inhibition (Rattus norvegicus [7]) | K [8] | K [9] | inhibition [10] | IC50 (Myeloperoxidase [11]) | inhibition [12]
NNc1ccc(F)cc1 | 103% | 98% | > 5000 nM | 61% |  |  |  |  |  |  |  | 
OC/C=N/Nc1ccc(F)cc1 | 107% | 97% | > 5000 nM |  |  |  |  |  |  |  |  | 
COc1ccc(/C=N/Nc2nncc3ccccc23)cc1O | 93% | 25% | 150 nM | 91% | Active | Active | Active |  |  |  |  | 
COc1cc(/C=N/NC(=O)c2ccncc2)ccc1O [FTIVAZIDE] | 96% | 91% | 460 nM | 82% |  |  |  |  |  |  |  | 
CN(C)c1ccc(/C=N/Nc2nncc3ccccc23)cc1 | 93% | 92% | 80 nM | 100% |  |  | Active | 89.3 M⁻¹ s⁻¹ | 7.1 ×10⁵ /M/s | Active |  | 
NNc1cccc2ccccc12 |  |  |  | 61% |  |  |  |  |  |  |  | 
COc1cc(/C=N/Nc2ccc(F)cc2)ccc1O | 89% | 98% | 1200 nM | 82% |  |  |  |  |  |  |  | 
NNc1nncc2ccccc12 [HYDRALAZINE] | 92% | 19% | 900 nM | 61% |  |  |  |  | 7.1 ×10⁵ /M/s |  | 900 nM | 
NNC(=O)c1ccncc1 [ISONIAZID] | 98% | 64% | 4700 nM | 61% |  |  |  |  |  |  | 5000 nM | 
COc1cc(/C=N/Nc2nncc3ccccc23)ccc1O | 87% | 22% | 340 nM | 82% |  |  |  |  | 2.8 ×10⁵ /M/s |  |  | Active
CN(C)c1ccc(/C=N/NC(=O)c2ccncc2)cc1 [N'-(4-DIMETHYLAMINOBENZYLIDENE)ISONICOTINOHYDRAZIDE] | 91% | 93% | 1620 nM | 100% |  |  |  |  |  |  |  | 
COc1ccc(/C=N/NC(=O)c2ccncc2)cc1O | 88% | 87% | 430 nM | 91% |  |  |  |  |  |  |  | 
COc1ccc(/C=N/Nc2ccc(F)cc2)cc1O | 81% | 92% | 1130 nM | 91% |  |  |  |  |  |  |  | 
Cc1ccc(NN)cc1 |  |  |  | 61% |  |  |  |  |  |  |  | 
OC/C=N/Nc1nncc2ccccc12 | 82% | 18% | 110 nM |  | Active |  | Active |  | 3.3 ×10⁵ /M/s |  |  | Active
CN(C)c1ccc(/C=N/Nc2ccc(F)cc2)cc1 | 87% | 84% | 3100 nM | 100% |  |  |  |  |  |  |  | 
O=C(N/N=C/CO)c1ccncc1 | 100% | 94% | > 5000 nM |  |  |  |  |  |  |  |  | 
